ChEMBL document CHEMBL1926569, “Novel (E)-1-(4-methyl-2-(alkylamino)thiazol-5-yl)-3-arylprop-2-en-1-ones as potent antimicrobial agents” (2011)
Converted amounts (≈) assume the structure as drawn.

Assays:
Staphylococcus aureus [1] = test: Antibacterial activity against Staphylococcus aureus ATCC 6538 incubated for 24 hrs followed by serial sub-cultivation for 24 hrs by microdilution method; format: functional; conditions: ATCC 6538, 24 h
Summary of the method: (§1)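 MBC: after the 24 h LB broth microdilution (1.0 × 10⁴ CFU per well, 160 rpm), wells were serially sub-cultured into fresh broth plates and incubated a further 24 h. MBC is the lowest concentration with no visible growth, taken as 99.5% killing of the original inoculum. Duplicate, repeated three times.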

Candida albicans [2] = test: Ratio of bifonazole to compound for Candida albicans isolated from human; format: functional
Candida albicans [3] = test: Antifungal activity against Candida albicans isolated from human after 72 hrs by serial dilution technique; format: functional
Summary of the method: (§2)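 Modified microdilution in 96-well plates. Fungi were kept on malt agar at 4 °C. Spores were washed off in sterile 0.85% saline with 0.1% Tween 80. Compounds were dissolved at 1 mg/ml in 5% DMSO with 0.1% Tween 80 and added to malt broth with inoculum. Plates were shaken at 160 rpm for 72 h at 28 °C. Duplicate, repeated three times.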

Aspergillus niger [4] = test: Ratio of bifonazole to compound for Aspergillus niger ATCC 6275; format: functional
Enterococcus faecalis [5] = test: Antibacterial activity against Enterococcus faecalis isolated from human after 24 hrs by microdilution method; format: functional
Summary of the method: (§3)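 Broth microdilution in 96-well plates. Bacterial suspensions were adjusted in sterile saline to 1.0 × 10⁵ CFU/ml, prepared daily and kept at 4 °C. Compound was added to LB broth with 1.0 × 10⁴ CFU per well and shaken at 160 rpm for 24 h at […] (so in the source). MIC is the lowest concentration with no visible growth under a binocular microscope. OD655 was also read. Duplicate, repeated three times.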

Talaromyces funiculosus [6] = test: Ratio of bifonazole to compound for Penicillium funiculosum ATCC 36839; format: functional
Talaromyces funiculosus [7] = test: Antifungal activity against Penicillium funiculosum ATCC 36839 after 72 hrs by serial dilution technique; format: functional; conditions: ATCC 36839, 72 h; summary of the method: as §2
Micrococcus flavus [8] = test: Antibacterial activity against Micrococcus flavus ATCC 10240 after 24 hrs by microdilution method; format: functional; conditions: ATCC 10240, 24 h; summary of the method: as §3
Pseudomonas aeruginosa [9] = test: Antibacterial activity against Pseudomonas aeruginosa ATCC 27853 incubated for 24 hrs followed by serial sub-cultivation for 24 hrs by microdilution; format: functional; conditions: ATCC 27853, 24 h; summary of the method: as §1
Aspergillus flavus [10] = test: Antifungal activity against Aspergillus flavus ATCC 9643 incubated for 72 hrs followed by serial sub-cultivation for 72 hrs by serial dilution technique; format: functional; conditions: ATCC 9643, 72 h
Summary of the method: (§4)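 MFC: material from 72 h malt broth microdilution wells was serially sub-cultured into fresh broth plates and incubated a further 72 h at 28 °C. Fungicidal concentration is taken from growth after sub-culture. Duplicate, repeated three times.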

Pseudomonas aeruginosa [11] = test: Ratio of ampicillin MIC to compound MIC for Pseudomonas aeruginosa ATCC 27853; format: functional
Micrococcus flavus [12] = test: Antibacterial activity against Micrococcus flavus ATCC 10240 incubated for 24 hrs followed by serial sub-cultivation for 24 hrs by microdilution; format: functional; conditions: ATCC 10240, 24 h; summary of the method: as §1
Trichoderma viride [13] = test: Ratio of bifonazole to compound for Trichoderma viride IAM 5061; format: functional
Candida albicans [14] = test: Ratio of ketoconazole to compound for Candida albicans isolated from human; format: functional
Penicillium ochrochloron [15] = test: Antifungal activity against Penicillium ochrochloron ATCC 9112 after 72 hrs by serial dilution technique; format: functional; conditions: ATCC 9112, 72 h; summary of the method: as §2
Penicillium ochrochloron [16] = test: Ratio of bifonazole to compound for Penicillium ochrochloron ATCC 9112; format: functional
Trichoderma viride [17] = test: Antifungal activity against Trichoderma viride IAM 5061 after 72 hrs by serial dilution technique; format: functional; conditions: IAM 5061, 72 h; summary of the method: as §2
Trichoderma viride [18] = test: Antifungal activity against Trichoderma viride IAM 5061 incubated for 72 hrs followed by serial sub-cultivation for 72 hrs by serial dilution technique; format: functional; conditions: IAM 5061, 72 h; summary of the method: as §4
Talaromyces funiculosus [19] = test: Antifungal activity against Penicillium funiculosum ATCC 36839 incubated for 72 hrs followed by serial sub-cultivation for 72 hrs by serial dilution technique; format: functional; conditions: ATCC 36839, 72 h; summary of the method: as §4
Candida albicans [20] = test: Antifungal activity against Candida albicans isolated from human incubated for 72 hrs followed by serial sub-cultivation for 72 hrs by serial dilution technique; format: functional; summary of the method: as §4
Aspergillus niger [21] = test: Antifungal activity against Aspergillus niger ATCC 6275 incubated for 72 hrs followed by serial sub-cultivation for 72 hrs by serial dilution technique; format: functional; conditions: ATCC 6275, 72 h; summary of the method: as §4
Aspergillus niger [22] = test: Antifungal activity against Aspergillus niger ATCC 6275 after 72 hrs by serial dilution technique; format: functional; conditions: ATCC 6275, 72 h; summary of the method: as §2
Aspergillus fumigatus [23] = test: Antifungal activity against Aspergillus fumigatus isolated from human incubated for 72 hrs followed by serial sub-cultivation for 72 hrs by serial dilution technique; format: functional; summary of the method: as §4
Salmonella typhimurium [24] = test: Antibacterial activity against Salmonella Typhimurium ATCC 13311 after 24 hrs by microdilution method; format: functional, Salmonella enterica subsp. enterica serovar Typhimurium; conditions: Salmonella enterica, ATCC 13311, 24 h; summary of the method: as §3
Aspergillus ochraceus [25] = test: Ratio of ketoconazole to compound for Aspergillus ochraceus ATCC 12066; format: functional
Aspergillus flavus [26] = test: Antifungal activity against Aspergillus flavus ATCC 9643 after 72 hrs by serial dilution technique; format: functional; conditions: ATCC 9643, 72 h; summary of the method: as §2
Penicillium ochrochloron [27] = test: Ratio of ketoconazole to compound for Penicillium ochrochloron ATCC 9112; format: functional
Listeria monocytogenes [28] = test: Antibacterial activity against Listeria monocytogenes NCTC 7973 incubated for 24 hrs followed by serial sub-cultivation for 24 hrs by microdilution; format: functional; conditions: NCTC 7973, 24 h; summary of the method: as §1
Aspergillus ochraceus [29] = test: Antifungal activity against Aspergillus ochraceus ATCC 12066 after 72 hrs by serial dilution technique; format: functional; conditions: ATCC 12066, 72 h; summary of the method: as §2
Aspergillus fumigatus [30] = test: Ratio of ketoconazole to compound for Aspergillus fumigatus isolated from human; format: functional
Aspergillus ochraceus [31] = test: Antifungal activity against Aspergillus ochraceus ATCC 12066 incubated for 72 hrs followed by serial sub-cultivation for 72 hrs by serial dilution technique; format: functional; conditions: ATCC 12066, 72 h; summary of the method: as §4
Penicillium ochrochloron [32] = test: Antifungal activity against Penicillium ochrochloron ATCC 9112 incubated for 72 hrs followed by serial sub-cultivation for 72 hrs by serial dilution technique; format: functional; conditions: ATCC 9112, 72 h; summary of the method: as §4
Bacillus cereus [33] = test: Antibacterial activity against clinical isolate of Bacillus cereus after 24 hrs by microdilution method; format: functional; summary of the method: as §3
Aspergillus ochraceus [34] = test: Ratio of bifonazole to compound for Aspergillus ochraceus ATCC 12066; format: functional
Salmonella typhimurium [35] = test: Antibacterial activity against Salmonella Typhimurium ATCC 13311 incubated for 24 hrs followed by serial sub-cultivation for 24 hrs by microdilution; format: functional, Salmonella enterica subsp. enterica serovar Typhimurium; conditions: Salmonella enterica, ATCC 13311, 24 h; summary of the method: as §1
Enterococcus faecalis [36] = test: Antibacterial activity against Enterococcus faecalis isolated from human incubated for 24 hrs followed by serial sub-cultivation for 24 hrs by microdilution; format: functional; summary of the method: as §1
Listeria monocytogenes [37] = test: Antibacterial activity against Listeria monocytogenes NCTC 7973 after 24 hrs by microdilution method; format: functional; conditions: NCTC 7973, 24 h; summary of the method: as §3
Pseudomonas aeruginosa [38] = test: Antibacterial activity against Pseudomonas aeruginosa ATCC 27853 after 24 hrs by microdilution method; format: functional; conditions: ATCC 27853, 24 h; summary of the method: as §3
Escherichia coli [39] = test: Antibacterial activity against Escherichia coli ATCC 35210 incubated for 24 hrs followed by serial sub-cultivation for 24 hrs by microdilution; format: functional; conditions: ATCC 35210, 24 h; summary of the method: as §1
Bacillus cereus [40] = test: Antibacterial activity against clinical isolate of Bacillus cereus incubated for 24 hrs followed by serial sub-cultivation for 24 hrs by microdilution; format: functional; summary of the method: as §1
Staphylococcus aureus [41] = test: Antibacterial activity against Staphylococcus aureus ATCC 6538 after 24 hrs by microdilution method; format: functional; conditions: ATCC 6538, 24 h; summary of the method: as §3
Aspergillus ochraceus [42] = test: Antifungal activity against Aspergillus ochraceus after 72 hrs by serial dilution technique
Escherichia coli [43] = test: Antibacterial activity against Escherichia coli ATCC 35210 after 24 hrs by microdilution method; format: functional; conditions: ATCC 35210, 24 h; summary of the method: as §3

## CCCNc1nc(C)c(C(=O)/C=C/c2ccccc2)s1
Staphylococcus aureus [1]
  MBC: 105 µM (≈ 30.1 µg/mL)
Candida albicans [2]
  Ratio: 10
Candida albicans [3]
  MIC: 35 µM (≈ 10 µg/mL)
Aspergillus niger [4]
  Ratio: 10
Enterococcus faecalis [5]
  MIC: 90 µM (≈ 25.8 µg/mL)
Talaromyces funiculosus [6]
  Ratio: 10
Talaromyces funiculosus [7]
  MIC: 52.4 µM (≈ 15 µg/mL)
Micrococcus flavus [8]
  MIC: 70 µM (≈ 20 µg/mL)
Pseudomonas aeruginosa [9]
  MBC: 90 µM (≈ 25.8 µg/mL)
Aspergillus flavus [10]
  MFC: 70 µM (≈ 20 µg/mL)
Pseudomonas aeruginosa [11]
  Ratio: 10
Micrococcus flavus [12]
  MBC: 105 µM (≈ 30.1 µg/mL)
Trichoderma viride [13]
  Ratio: 10
Candida albicans [14]
  Ratio: 10
Penicillium ochrochloron [15]
  MIC: 35 µM (≈ 10 µg/mL)
Penicillium ochrochloron [16]
  Ratio: 10
Trichoderma viride [17]
  MIC: 26.2 µM (≈ 7.5 µg/mL)
Trichoderma viride [18]
  MFC: 35 µM (≈ 10 µg/mL)
Talaromyces funiculosus [19]
  MFC: 70 µM (≈ 20 µg/mL)
Candida albicans [20]
  MFC: 70 µM (≈ 20 µg/mL)
Aspergillus niger [21]
  MFC: 70 µM (≈ 20 µg/mL)
Aspergillus niger [22]
  MIC: 52.4 µM (≈ 15 µg/mL)
Aspergillus fumigatus [23]
  MFC: 70 µM (≈ 20 µg/mL)
Salmonella typhimurium [24]
  MIC: 70 µM (≈ 20 µg/mL)
Aspergillus ochraceus [25]
  Ratio: 10
Aspergillus flavus [26]
  MIC: 52.4 µM (≈ 15 µg/mL)
Penicillium ochrochloron [27]
  Ratio: 10
Listeria monocytogenes [28]
  MBC: 105 µM (≈ 30.1 µg/mL)
Aspergillus ochraceus [29]
  MIC: 35 µM (≈ 10 µg/mL)
Aspergillus fumigatus [30]
  Ratio: 10
Aspergillus ochraceus [31]
  MFC: 52.4 µM (≈ 15 µg/mL)
Penicillium ochrochloron [32]
  MFC: 70 µM (≈ 20 µg/mL)
Bacillus cereus [33]
  MIC: 35 µM (≈ 10 µg/mL)
Aspergillus ochraceus [34]
  Ratio: 10
Salmonella typhimurium [35]
  MBC: 90 µM (≈ 25.8 µg/mL)
Enterococcus faecalis [36]
  MBC: 90 µM (≈ 25.8 µg/mL)
Listeria monocytogenes [37]
  MIC: 90 µM (≈ 25.8 µg/mL)
Pseudomonas aeruginosa [38]
  MIC: 70 µM (≈ 20 µg/mL)
Escherichia coli [39]
  MBC: 88 µM (≈ 25.2 µg/mL)
Bacillus cereus [40]
  MBC: 70 µM (≈ 20 µg/mL)
Staphylococcus aureus [41]
  MIC: 90 µM (≈ 25.8 µg/mL)
Aspergillus ochraceus [42]
  MIC: 52.4 µM (≈ 15 µg/mL)
Escherichia coli [43]
  MIC: 70 µM (≈ 20 µg/mL)
